Source: ChEMBL document CHEMBL4680084, “New β-Lactam Derivatives Modulate Cell Adhesion and Signaling Mediated by RGD-Binding and Leukocyte Integrins” (J Med Chem, 2016)
Numbered stars: 1 amine (or outer) side, 2 acyl side, 3 side chain; on linkers, the order of the positions; unused ones are H or OH. Square brackets hold non-standard residues; d marks the D form. Peptide text beside a SMILES is read from it. * marks the point of attachment. X1 = O=C(Cc1ccc(N[*:1])cc1)[*:2]; NH(2-Me-phenyl) = Cc1ccccc1N*; CO = O=C([*:1])[*:2]

Experiments:
[1] = tested on: SK-MEL-24; test: Toxicity in human SK-MEL-24 cells assessed as induction of cell necrosis and/or apoptosis incubated for 3 hrs by annexin V-PE and 7-AAD staining based by flow cytometry; conditions: sk-mel-24, 3 h
Summary of the method: (§1)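 After 3 h incubation, cells resuspended in complete medium and stained with annexin V-PE/7-AAD reagent for 20 min at room temperature in the dark. Flow cytometry sorted cells into viable, early apoptotic and late apoptotic/necrotic populations.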

[2] = tested on: MCF7; test: Toxicity in human MCF7 cells assessed as induction of cell necrosis and/or apoptosis incubated for 3 hrs by annexin V-PE and 7-AAD staining based by flow cytometry; conditions: mcf7, 3 h; summary of the method: as §1
[3] = tested on: HT-29; test: Toxicity in human HT-29 cells assessed as induction of cell necrosis and/or apoptosis incubated for 3 hrs by annexin V-PE and 7-AAD staining based by flow cytometry; conditions: ht-29, 3 h; summary of the method: as §1
[4] = tested on: K562; test: Toxicity in human K562 cells assessed as induction of cell necrosis and/or apoptosis incubated for 3 hrs by annexin V-PE and 7-AAD staining based by flow cytometry; conditions: k562, 3 h; summary of the method: as §1
[5] = tested on: HEL; test: Toxicity in human HEL cells assessed as induction of cell necrosis and/or apoptosis incubated for 3 hrs by annexin V-PE and 7-AAD staining based by flow cytometry; summary of the method: as §1
[6] = target: T1, Integrin alpha-V/beta-3 (Homo sapiens, UniProt P05106+P06756); test: Agonist activity at alphaVbeta3 in human SK-MEL-24 cells assessed as increase in cell adhesion to fibronectin pre-incubated for 30 mins before fibronectin and further incubated for 1 hr by nitrophenyl-N-acetyl-beta-D-glucosaminide substrate based chromogenic assay
Summary of the method: (§2)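 Compound or methanol vehicle pre-incubated with cells for 30 min at room temperature. Cells then plated on wells coated overnight at 4 °C with fibronectin 10 µg/mL (SK-MEL-24, K562, HT-29) or fibrinogen 10 µg/mL (MCF7, HEL). Seeding was 50,000 cells/well, or 100000 for HEL. Adhesion ran 1 h at room temperature. Wells washed with 1% BSA/PBS. Adherent cells read by hexosaminidase substrate, absorbance 405 nm. Quadruplicate, at least three repeats.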

[7] = target: T1, Integrin alpha-V/beta-3; test: Antagonist activity at alphaVbeta3 in human SK-MEL-24 cells assessed as reduction in cell adhesion to fibronectin pre-incubated for 30 mins before fibronectin and further incubated for 1 hr by nitrophenyl-N-acetyl-beta-D-glucosaminide substrate based chromogenic assay
Summary of the method: as §2, with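 “BSA/PBS.” for “BSA/PBS. Adherent cells read by hexosaminidase substrate, absorbance 405 nm.”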

[8] = target: T2, Integrin alpha-V/beta-5 (Homo sapiens, UniProt P06756+P18084); test: Agonist activity at alphaVbeta5 in human MCF7 cells assessed as increase in cell adhesion to fibrinogen pre-incubated for 30 mins before fibrinogen and further incubated for 1 hr by nitrophenyl-N-acetyl-beta-D-glucosaminide substrate based chromogenic assay; summary of the method: as §2
[9] = target: T2, Integrin alpha-V/beta-5; test: Antagonist activity at alphaVbeta5 in human MCF7 cells assessed as reduction in cell adhesion to fibrinogen pre-incubated for 30 mins before fibrinogen and further incubated for 1 hr by nitrophenyl-N-acetyl-beta-D-glucosaminide substrate based chromogenic assay
Summary of the method: as §2, with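 “BSA/PBS.” for “BSA/PBS. Adherent cells read by hexosaminidase substrate, absorbance 405 nm.”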

[10] = target: T3, Integrin alpha-V/beta-6 (Homo sapiens, UniProt P06756+P18564); test: Agonist activity at alphaVbeta6 in human HT-29 cells assessed as increase in cell adhesion to fibronectin pre-incubated for 30 mins before fibronectin and further incubated for 1 hr by nitrophenyl-N-acetyl-beta-D-glucosaminide substrate based chromogenic assay; summary of the method: as §2
[11] = target: T3, Integrin alpha-V/beta-6; test: Antagonist activity at alphaVbeta6 in human HT-29 cells assessed as reduction in cell adhesion to fibronectin pre-incubated for 30 mins before fibronectin and further incubated for 1 hr by nitrophenyl-N-acetyl-beta-D-glucosaminide substrate based chromogenic assay
Summary of the method: as §2, with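 “BSA/PBS.” for “BSA/PBS. Adherent cells read by hexosaminidase substrate, absorbance 405 nm.”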

[12] = target: T4, Integrin alpha-5/beta-1 (Homo sapiens, UniProt P05556+P08648); test: Antagonist activity at alpha5beta1 in human K562 cells assessed as reduction in cell adhesion to fibronectin pre-incubated for 30 mins before fibronectin and further incubated for 1 hr by nitrophenyl-N-acetyl-beta-D-glucosaminide substrate based chromogenic assay; summary of the method: as §2
[13] = target: T5, Integrin alpha-4/beta-1 (Homo sapiens, UniProt P05556+P13612); test: Agonist activity at alpha4beta1 in human Jurkat E6.1 cells assessed as increase in cell adhesion to VCAM1 pre-incubated for 30 mins before VCAM1 and further incubated for 30 mins by […]; format: cell-based
Summary of the method: (§3)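 Jurkat E6.1 cells labelled with CellTracker green CMFDA (12.5 µM, 30 min, 37 °C), washed, then pre-incubated 30 min at 37 °C with compound or methanol. Plated at 500,000/well on VCAM-1 (α4β1) or ICAM-1 (αLβ2) coated wells (5 µg/mL) for 30 min at 37 °C. Cells lysed in 0.5% Triton X-100; fluorescence read Ex485/Em535. Quadruplicate, at least three repeats.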

[14] = target: T6, Integrin alpha-IIb/beta-3 (Homo sapiens, UniProt P05106+P08514); test: Agonist activity at alpha2bbeta3 in human HEL cells assessed as increase in cell adhesion to fibrinogen pre-incubated for 30 mins before fibrinogen and further incubated for 1 hr by nitrophenyl-N-acetyl-beta-D-glucosaminide substrate based chromogenic assay
Summary of the method: as §2, with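 “BSA/PBS.” for “BSA/PBS. Adherent cells read by hexosaminidase substrate, absorbance 405 nm.”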

[15] = target: T6, Integrin alpha-IIb/beta-3; test: Antagonist activity at alpha2bbeta3 in human HEL cells assessed as reduction in cell adhesion to fibrinogen pre-incubated for 30 mins before fibrinogen and further incubated for 1 hr by nitrophenyl-N-acetyl-beta-D-glucosaminide substrate based chromogenic assay
Summary of the method: as §2, with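 “BSA/PBS.” for “BSA/PBS. Adherent cells read by hexosaminidase substrate, absorbance 405 nm.”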

[16] = target: T5, Integrin alpha-4/beta-1; test: Antagonist activity at alpha4beta1 in human Jurkat E6.1 cells assessed as reduction in cell adhesion to VCAM1 pre-incubated for 30 mins before VCAM1 and further incubated for 30 mins by […]; format: cell-based
[17] = target: T7, Integrin alpha-L/beta-2 (LFA-1) (Homo sapiens, UniProt P05107+P20701); test: Agonist activity at alphaLbeta2 in human Jurkat E6.1 cells assessed as increase in cell adhesion to ICAM1 pre-incubated for 30 mins before ICAM1 and further incubated for 30 mins by […]; format: cell-based; summary of the method: as §3
[18] = target: T7, Integrin alpha-L/beta-2 (LFA-1); test: Antagonist activity at alphaLbeta2 in human Jurkat E6.1 cells assessed as reduction in cell adhesion to ICAM1 pre-incubated for 30 mins before ICAM1 and further incubated for 30 mins by […]; format: cell-based; summary of the method: as §3
[19] = target: T6, Integrin alpha-IIb/beta-3; test: Inhibition of fibrinogen binding to alpha2bbeta3 isolated from human HEL cells incubated for 1 hr by […] competitive solid-phase binding assay
[20] = target: T4, Integrin alpha-5/beta-1; test: Inhibition of fibronectin binding to alpha5beta1 isolated from human K562 cells incubated for 1 hr by […] competitive solid-phase binding assay; format: tissue-based
Summary of the method: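 Plates coated overnight at 4 °C in carbonate buffer pH 9.6 with fibronectin 0.5 µg/mL (αvβ3, αvβ6, α5β1), fibrinogen 10 µg/mL (αIIbβ3, αvβ5) or ICAM-1 (αLβ2). Blocked 1 h in buffer containing Ca/Mg/Mn 1 mM each and 1% BSA. Purified integrin (3–10 µg/mL) incubated with compound (10⁻⁴–10⁻¹⁰ M) 1 h at room temperature. Bound integrin detected with primary antibody then AlexaFluor488 secondary, Ex485/Em535. Duplicate, at least three repeats.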

[21] = target: T4, Integrin alpha-5/beta-1; test: Agonist activity at alpha5beta1 in human K562 cells assessed as increase in cell adhesion to fibronectin pre-incubated for 30 mins before fibronectin and further incubated for 1 hr by nitrophenyl-N-acetyl-beta-D-glucosaminide substrate based chromogenic assay; summary of the method: as §2
[22] = target: T1, Integrin alpha-V/beta-3; test: Inhibition of fibronectin binding to human recombinant alphaVbeta3 expressed in HEK293 cells incubated for 1 hr by […] competitive solid-phase binding assay; format: cell-based
[23] = target: T2, Integrin alpha-V/beta-5; test: Inhibition of fibrinogen binding to alphaVbeta5 isolated form human mCf7 cells incubated for 1 hr by […] competitive solid-phase binding assay
[24] = target: T3, Integrin alpha-V/beta-6; test: Inhibition of fibronectin binding to alphaVbeta6 isolated form human HT-29 cells incubated for 1 hr by […] competitive solid-phase binding assay; format: tissue-based
[25] = target: T5, Integrin alpha-4/beta-1; test: Inhibition of fibronectin binding to […] isolated from human Jurkat E6.1 cells incubated for 1 hr by scintillation-proximity assay based competitive solid-phase binding assay; format: tissue-based

Row | IC50 [7] [µM] | IC50 [9] [µM] | EC50 [10] [µM] | IC50 [11] [µM] | IC50 [12] [µM] | EC50 [14] [µM] | IC50 [15] [µM] | IC50 [18] [µM] | Molecule | Activity [1] | Activity [2] | Activity [3] | Activity [4] | Activity [5] | EC50 [6] [µM] | EC50 [8] [µM] | EC50 [13] [µM] | IC50 [16] [µM] | EC50 [17] [µM] | also measured
1 | > 5 | > 5 | > 5 | > 5 | 0.417 | > 5 | > 5 | > 5 | O=C(O)CC1CC(=O)N1C(=O)NCc1ccccc1 (stereo not drawn) | Non-Toxic | Non-Toxic | Non-Toxic | Non-Toxic | Non-Toxic | > 5 | > 5 | > 5 | > 5 | > 5 | 
2 | 0.0409 |  | > 5 | > 5 |  | 0.311 |  | 1.63 | O=C(O)CC1CC(=O)N1 (stereo not drawn) | Non-Toxic | Non-Toxic | Non-Toxic | Non-Toxic | Non-Toxic |  | 0.376 | > 5 | > 5 |  | IC50 [19]: 0.265 µM; IC50 [20]: > 1 µM; EC50 [21]: 1.03 µM; IC50 [22]: 0.0019 µM; IC50 [23]: 0.0024 µM; IC50 [24]: > 1 µM; IC50 [25]: > 1 µM
3 |  | 2.28 | > 5 | > 5 | > 5 | > 5 | > 5 |  | Ac-DRLDS-OH | Non-Toxic | Non-Toxic | Non-Toxic | Non-Toxic | Non-Toxic |  |  |  |  |  | EC50 [21]: > 5 µM
4 |  |  |  |  |  |  |  | 0.00084 | Cc1ccccc1NC(=O)Nc1ccc(CC(=O)N[C@@H](CC(C)C)C(=O)N[C@@H](CC(=O)O)C(=O)N[C@H](C(=O)N2CCC[C@H]2C(=O)O)C(C)C)cc1 ({NH(2-Me-phenyl)-CO}-[X1]LDVP-OH) | Non-Toxic | Non-Toxic | Non-Toxic | Non-Toxic | Non-Toxic |  |  |  |  |  | 

Further lines, the molecule ahead of its results:

Row | Molecule | IC50 [7] [µM] | IC50 [9] [µM] | EC50 [10] [µM] | IC50 [11] [µM] | IC50 [12] [µM] | EC50 [14] [µM] | IC50 [15] [µM] | IC50 [18] [µM] | Activity [1] | Activity [2] | Activity [3] | Activity [4] | Activity [5] | EC50 [6] [µM] | EC50 [8] [µM] | EC50 [13] [µM] | IC50 [16] [µM] | EC50 [17] [µM] | also measured
5 | H-GRGDTP-OH | 0.925 | 0.0342 | > 5 | > 5 | 0.00062 | > 5 | > 5 |  | Non-Toxic | Non-Toxic | Non-Toxic | Non-Toxic | Non-Toxic |  |  |  |  |  | 
6 | CC(C)[C@@H]1NC(=O)[C@@H](Cc2ccccc2)NC(=O)[C@H](CC(=O)O)NC(=O)CNC(=O)[C@H](CCCN=C(N)N)NC1=O [CYCLORGDFV] |  |  |  |  |  |  |  |  | Non-Toxic | Non-Toxic | Non-Toxic | Non-Toxic | Non-Toxic |  |  |  |  |  | 
7 | Nc1ccc(CNC(=O)N2C(=O)CC2CC(=O)NCCC(=O)O)cc1.O=C(O)C(F)(F)F (stereo not drawn) | > 5 | > 5 | > 5 | > 5 | 1.05 | > 5 | > 5 | > 5 | Non-Toxic | Non-Toxic | Non-Toxic | Non-Toxic | Non-Toxic | > 5 | > 5 | > 5 | > 5 | > 5 | 
8 | NCc1ccc(NC(=O)N2C(=O)C[C@H]2C(=O)O)cc1.O=C(O)C(F)(F)F | > 5 | > 5 | > 5 | > 5 |  | > 5 | > 5 | > 5 | Non-Toxic | Non-Toxic | Non-Toxic | Non-Toxic | Non-Toxic | > 5 | > 5 | > 5 | > 5 | > 5 | 
9 | CCCCS(=O)(=O)N[C@@H](Cc1ccc(OCCCCC2CCNCC2)cc1)C(=O)O [TIROFIBAN] |  |  |  |  |  |  |  |  | Non-Toxic | Non-Toxic | Non-Toxic | Non-Toxic | Non-Toxic |  |  |  |  |  | 
